In the library only some 4% were active in any assay of this set; here they are far more common.
Yeast growth inh = yeast BB579 growth reduction in restrictive medium; AID 804; S. cerevisiae BB579 growth, OD615, 48 h; inhibition, % at 10 µM; 140,000 tested, 0.51% active;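 active = inhibition above a set limit, 3 SD over the mean compound inhibition, cut at about 44% in these data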
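test system = yeast BB579 (DeaD) | buffer or medium = restrictive CSMM-D medium | doses = single compound dose of 10 µM, 0.25% DMSO final | times = 4 h preincubation and 48 h exposure at 30 °C | technique = culture absorbance at 615 nm | benchmarks = amphotericin B 10 µg/mL, positive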
Measles CPE = protection of cells from measles virus; Measles virus-infected cells, CPE protection, absorbance; protection (pct of control), % at 4 µM; 140,000 tested, 1.5% active; in the data active = protection mostly above about 24%, no sharp cut-off; inactive = mostly below about 26%
INS promoter inh = TRM-6 insulin promoter activity inhibition | TRM-6 cells, insulin promoter-eGFP reporter, imaging; reporter expression induced with tamoxifen | inhibition, % at 2 µM | 130,000 tested, 0.9% active;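 active = inhibition above the mean plus 3 SD, with well images judged a real hit on visual review, cut at about 60% in these data, passing the limit was not always enough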
RAM network inh = inhibitors of the yeast RAM network; 190,000 tested, 1.8% active; AID 868; S. cerevisiae dse1pr::URA3 reporter, 5-FOA growth OD615, 2 d; analog-sensitive cbk1-as2 kinase mutant strain; inhibition, % at 50 µM;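 active = inhibition above a set limit, 3 SD over mean compound inhibition, cut at about 8.4% in these data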;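 also: 0% = DMSO-only wells with no growth and 100% = 10 µM 1-NA-PP1 full growth; inhibition rescues growth on 5-FOA so higher OD means more RAM inhibition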
MDM2 E3 inh = blocks human Mdm2 ubiquitin ligase activity | Q00987 | cell-based MDM2 ubiquitination luciferase reporter, 2 h; 0 = plate control, 100 = twice control, blank-subtracted | signal enhancement, % at 5 µM | 210,000 tested, 0.11% active | AID 1230;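 active = signal enhancement of 30% or more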;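 also: luminescence tracks abundance of the self-degrading MDM2-luciferase fusion protein; higher signal means inhibition of MDM2 E3 ligase activity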
Target sequence (Q00987 whole entry, looked up, the tested form may be a part): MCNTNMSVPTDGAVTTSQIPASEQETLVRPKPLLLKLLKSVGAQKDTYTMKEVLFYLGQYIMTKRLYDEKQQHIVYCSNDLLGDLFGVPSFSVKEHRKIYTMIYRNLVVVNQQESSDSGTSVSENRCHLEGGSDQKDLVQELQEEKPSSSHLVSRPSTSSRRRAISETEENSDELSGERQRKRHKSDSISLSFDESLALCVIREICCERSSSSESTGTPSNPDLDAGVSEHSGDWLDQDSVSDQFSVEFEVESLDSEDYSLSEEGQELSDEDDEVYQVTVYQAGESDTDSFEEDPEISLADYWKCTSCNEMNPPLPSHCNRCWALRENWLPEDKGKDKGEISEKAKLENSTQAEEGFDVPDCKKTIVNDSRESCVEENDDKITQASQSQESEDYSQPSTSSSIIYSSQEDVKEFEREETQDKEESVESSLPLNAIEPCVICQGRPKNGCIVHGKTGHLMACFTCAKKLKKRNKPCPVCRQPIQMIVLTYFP
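Assay system: stable mammalian line carrying autodegrading MDM2–luciferase fusion reporter; Input: 2000 cells in each well; Compound dosing: single-point 5 µM; Schedule: 2 h compound exposure at 37 °C; Signal: SteadyLite luciferase luminescence after 15 min room-temperature reagent incubation; Evaluation: % luminescence enhancement versus blank-corrected plate control mean; Benchmarks: plate controls and plate blanks.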
Yeast life ext = yeast lifespan extension. inhibition of the nicotinamide effect, % at 10 µM. 130,000 tested, 0.68% active. AID 775. S. cerevisiae growth with nicotinamide, OD615; deaD strain in restrictive glucose medium;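 active = inhibition above a set limit, placed 3 SD over the median of all compounds, cut at about 26% in these data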;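 also: 0% = nicotinamide-treated wells and 100% = cells grown without nicotinamide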
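Material: Modified budding yeast, DeaD strain | Medium: Restrictive glucose medium | Probe or stimulus: 1.5 mM nicotinamide | Dosing: Single dose 10 µM compound, 0.25% DMSO | Times: 48 h at 30 °C | Technique: OD615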
Starred values were filed as active, the others as inactive.

Results for O=C1Nc2ccccc2N(O)N1c1cc(-c2cccc(Cl)c2)no1 ?
Yeast growth inh: -2.4; Measles CPE: 33.0*; INS promoter inh: 40.6; RAM network inh: 0.3; MDM2 E3 inh: 12.2; Yeast life ext: -8.0

What do the screens show for `Cc1nn(C)c(C)c1S(=O)(=O)N(CC(=O)N1CCc2ccccc21)c1ccc(C(C)C)cc1`?
Yeast growth inh: -35.5; Measles CPE: 13.5; RAM network inh: 2.1; MDM2 E3 inh: -14.5; Yeast life ext: -12.4

How did Cc1cc(CSc2ccccc2)ccc1NC(=O)COc1ccccc1 do in these assays?
Yeast growth inh: -27.3; Measles CPE: 3.1; INS promoter inh: -41.7; RAM network inh: 8.6*; MDM2 E3 inh: -4.1; Yeast life ext: -5.3

Results for C=CCOc1c(CNn2nnnc2N)cccc1OC ?
Yeast growth inh: 8.7; Measles CPE: 42.4*; INS promoter inh: -493.8; RAM network inh: -1.2

How did Cc1ccccc1OCCSCc1nc2ccccc2[nH]1 do in these assays?
Yeast growth inh: -28.4; Measles CPE: 18.4; INS promoter inh: -11.8; RAM network inh: -0.2; MDM2 E3 inh: -36.1; Yeast life ext: -3.9

What do the screens show for `COc1cccc(NCc2ccc([N+](=O)[O-])s2)c1`?
Yeast growth inh: -23.5; Measles CPE: 48.3*; INS promoter inh: -20.0; RAM network inh: 2.8; MDM2 E3 inh: -10.8; Yeast life ext: 5.5

How did NC(=O)Cn1c(=O)n(CCC(=O)NCCSCc2ccccc2)c(=O)c2ccccc21 do in these assays?
INS promoter inh: -33.3; RAM network inh: 1.7; MDM2 E3 inh: 10.5

Results for Cc1ccc2[nH]c3c(=O)n(N)c(=O)[nH]c3c2c1 ?
MDM2 E3 inh: -7.9

What do the screens show for `Cc1ccc(S(=O)(=O)NCc2ccco2)cc1C`?
Yeast growth inh: -5.3; Measles CPE: 42.5*; INS promoter inh: -48.5; RAM network inh: -0.4; MDM2 E3 inh: -12.4; Yeast life ext: -7.0

How did COc1ccc(-c2nnc(S/C(=C/c3ccc(Cl)cc3)C(=O)O)o2)cc1 do in these assays?
INS promoter inh: 40.0; RAM network inh: 3.5; MDM2 E3 inh: -8.6

Results for CC[C@H](C)[C@@H](NC(=O)O[C@@H]1C(=O)c2cc(Br)ccc2O[C@H]1c1cccc(OC)c1)C(=O)OC ?
Yeast growth inh: -19.7; Measles CPE: 12.3; INS promoter inh: 10.0; RAM network inh: 6.2; Yeast life ext: 2.4

Results for CNC(=S)NCc1ccc2[nH]c(C)cc2c1 ?
INS promoter inh: 54.5; RAM network inh: 3.0; MDM2 E3 inh: -6.4

How did Cc1cc(C)nc(/N=C(\N)Nc2ccccc2-c2ccccc2)n1 do in these assays?
RAM network inh: 0.2; MDM2 E3 inh: -14.8

How did CC1(c2ccc(C#N)cc2)NC(=O)N(CC(=O)Nc2cc(S(=O)(=O)N3CCOCC3)ccc2Cl)C1=O (stereo not drawn) do in these assays?
INS promoter inh: -50.0; RAM network inh: 0.9; MDM2 E3 inh: -23.4

What do the screens show for `O=C(/C=C/c1cccs1)Nc1nccs1`?
RAM network inh: -0.6; MDM2 E3 inh: -20.1

How did CC(C)(C)[C@@H]1C=C(C(=O)NCc2ccccc2)O[C@H](OCc2ccc(CO)cc2)C1 do in these assays?
RAM network inh: 3.7

How did COc1ccc(-c2nn(CCC(=O)O)cc2/C=C2\SC(N)=NC2=O)cc1OC do in these assays?
Yeast growth inh: -12.7; Measles CPE: 8.9; INS promoter inh: 55.6; RAM network inh: 3.0; MDM2 E3 inh: -3.1; Yeast life ext: 0.2

Results for Cc1cc(C)c2oc(C(=O)Nc3ccc(S(=O)(=O)N4CCC(C)CC4)cc3)cc(=O)c2c1 ?
Yeast growth inh: -11.6; Measles CPE: 56.3*; INS promoter inh: -8.3; RAM network inh: 5.4; MDM2 E3 inh: -11.9; Yeast life ext: -1.4
